Measured values gathered from unrelated publications.
Target: Ephrin type-A receptor 8 (EPHA8, Homo sapiens, UniProt P29322)
One construct used (P29322 28-1005): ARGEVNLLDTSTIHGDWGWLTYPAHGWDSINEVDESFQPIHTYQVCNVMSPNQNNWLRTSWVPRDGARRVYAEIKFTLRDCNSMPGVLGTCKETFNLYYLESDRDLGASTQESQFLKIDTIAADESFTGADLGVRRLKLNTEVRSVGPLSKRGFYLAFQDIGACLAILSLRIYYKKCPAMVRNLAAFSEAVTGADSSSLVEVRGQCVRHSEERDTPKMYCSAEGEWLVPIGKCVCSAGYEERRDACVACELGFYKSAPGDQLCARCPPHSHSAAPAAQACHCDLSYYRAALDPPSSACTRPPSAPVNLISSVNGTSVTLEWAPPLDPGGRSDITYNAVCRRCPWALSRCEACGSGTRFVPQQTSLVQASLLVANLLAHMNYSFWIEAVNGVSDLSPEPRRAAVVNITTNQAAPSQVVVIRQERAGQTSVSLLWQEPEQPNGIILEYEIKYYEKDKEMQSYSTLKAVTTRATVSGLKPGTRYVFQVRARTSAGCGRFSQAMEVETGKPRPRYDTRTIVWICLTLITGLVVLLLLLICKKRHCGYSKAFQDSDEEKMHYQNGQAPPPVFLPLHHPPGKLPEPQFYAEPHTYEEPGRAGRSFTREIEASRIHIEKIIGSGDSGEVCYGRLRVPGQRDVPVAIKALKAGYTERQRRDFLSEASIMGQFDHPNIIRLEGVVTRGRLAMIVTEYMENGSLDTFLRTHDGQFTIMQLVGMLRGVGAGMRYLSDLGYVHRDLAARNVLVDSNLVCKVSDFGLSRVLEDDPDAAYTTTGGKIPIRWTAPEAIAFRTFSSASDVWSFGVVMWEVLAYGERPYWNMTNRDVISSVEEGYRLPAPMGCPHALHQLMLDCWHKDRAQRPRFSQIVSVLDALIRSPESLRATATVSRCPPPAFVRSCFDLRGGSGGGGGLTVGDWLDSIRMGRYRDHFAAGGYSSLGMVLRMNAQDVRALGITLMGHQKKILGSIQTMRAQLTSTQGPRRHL

SMILES | assay | setting | endpoint | value
COc1cc2ncnc(Nc3ccc(Oc4ccccc4)cc3C)c2cc1OC | enzyme activity, inhibitor | 1 µM | inhibition | 21%
O=C1NC(=O)c2cc(Nc3ccc(F)cc3)c(Nc3ccc(F)cc3)cc21 | cell-free assay | 0.5 µM | remaining signal | 95.5%
CCN(CC)c1ccc(C2=NNC(=O)CC2C)cc1[N+](=O)[O-] (stereo not drawn) | enzyme activity, inhibitor | 10 µM | remaining activity | 115%
O=C1CCc2cc(Nc3cc(OC4CCOCC4)c([N+](=O)[O-])cc3Cl)ccc2N1 | cell-free assay, competition with immobilised ligand | 1 µM | remaining binding | 100%
CC(C)(C)c1nc(-c2cccc(NS(=O)(=O)c3c(F)cccc3F)c2F)c(-c2ccnc(N)n2)s1 | enzyme activity, inhibitor, radiometric | 1 µM | remaining activity | 105%
COc1cc(-c2cc(-c3ccc(N4CCNCC4)cc3)cnc2C)cc(OC)c1OC | enzyme activity, inhibitor | 1 µM | inhibition | 10%
Cc1ccc(C(=O)Nc2ccc(CN3CCN(C)CC3)c(C(F)(F)F)c2)cc1C#Cc1cnc2cccnn12 | cell-free assay | 23.5 nM | remaining signal | 0.9%
O=C(Nc1cnn(-c2csc(C(=O)NC3COC3)c2)c1)Nc1ccccc1Cl | enzyme activity, inhibitor | 5 µM | remaining activity | 103%
CCCS(=O)(=O)Nc1ccc(F)c(C(=O)c2c[nH]c3ncc(-c4ccc(Cl)cc4)cc23)c1F | enzyme activity, inhibitor | 1 µM | inhibition | < 20%
Cc1ccc(NC(=O)c2ccc(C)c(C(F)(F)F)c2)cc1C#Cc1nn(C2CCC(O)CC2)c2ncnc(N)c12 (stereo not drawn) | cell-free assay | 10 µM | remaining signal | 2%
Cc1ccc(C(=O)NCc2ccsc2)cc1C#Cc1cn(C(C)C)c2ncnc(N)c12 | enzyme activity, inhibitor | 1 µM | activity vs control | 6%
CCCOc1ccc([C@H]2[C@H](C(=O)O)[C@@H](c3ccc4c(c3)OCO4)CN2CC(=O)Nc2c(CC)cccc2CC)cc1 | cell-free assay, competition with immobilised ligand | 1 µM | remaining binding | 98%
CNC(=O)c1cc(Oc2ccc(NC(=O)Nc3ccc(Cl)c(C(F)(F)F)c3)cc2)ccn1 | enzyme activity, inhibitor | 10 µM | inhibition | 89%
CO[C@H]1CC[C@H](CNc2ccc(S(=O)(=O)NC(=O)c3ccc(N4CCN(CC5=C(c6ccc(Cl)cc6)CC(C)(C)CC5)CC4)cc3Oc3cnc4[nH]ccc4c3)cc2[N+](=O)[O-])CC1 | cell-free assay, competition with immobilised ligand | 1 µM | remaining binding | 84%
CNC(=O)c1cc2c(Oc3ccc(NC(=O)C4(C(=O)Nc5ccc(F)cc5)CC4)cc3)ccnc2cc1OC | enzyme activity, inhibitor, radiometric | 1 µM | inhibition | 102%
C[C@H](NC(=O)c1cnc2n1[C@](C)(Cc1ccc(C#N)cc1)C(=O)N2c1cc(Cl)c(F)c(Cl)c1)C(=O)NC1(c2ccccn2)CC1 | cell-free assay, competition with immobilised ligand | 1 µM | remaining binding | 100%
Clc1ccc(Nc2nnc(Cc3ccncc3)c3ccccc23)cc1 | cell-free assay | 0.5 µM | remaining signal | 100%
c1ccc(N2CCN(Cc3nc4ccccc4[nH]3)CC2)nc1 | cell-free assay, competition with immobilised ligand | 1 µM | remaining binding | 100%
Cc1sc(C(=O)NC2COC2)cc1-n1cc(NC(=O)Nc2c(F)cccc2Cl)cn1 | enzyme activity, inhibitor | 10 µM | remaining activity | 91.7%
O=C(NCCCC1CCCCC1)c1ccc(CNC(=O)c2cnn(-c3ccccc3)c2C(F)(F)F)cc1 | cell-free assay, competition with immobilised ligand | 0.1 µM | remaining binding | 95%
Cc1ccc(Nc2nccc(N(C)c3ccc4c(C)n(C)nc4c3)n2)cc1S(N)(=O)=O | enzyme activity, inhibitor | 0.3 µM | inhibition | 17%
